Data reported in PMC11399684 (Saudi Pharmaceutical Journal : SPJ, 2024).

Tests used:
[1] = Plasma pharmacokinetic study; type: in vivo, male Wistar rats; settings: drug delivered by MPG2 (MPG2ER), intraperitoneal
Procedure, shortened: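 Male Wistar rats (200 ± 50 g), fasted, got a single intraperitoneal dose of the dendrimer formulation at 10 mg/kg drug equivalent in 5 % v/v DMSO, with 4 rats per time point. Retro-orbital blood (0.5 ml) was drawn at 0.5–96 h and centrifuged for 10 min at 12000 rpm, 4 °C. Plasma underwent single-step protein precipitation and HPLC at 254 nm. Parameters came from non-compartmental analysis.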

[2] = Tissue distribution study; type: in vivo, male Wistar rats; settings: for AUCtol / AUMC / Cl: after MPG2ER 10 mg/kg i.p.; for Cmax / MRT / Tmax / half-life: male, Wistar, rat, ip, 10 mg/kg
Procedure, shortened: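 Male Wistar rats (200 ± 50 g), fasted, were dosed intraperitoneally with the formulation at 10 mg/kg drug equivalent in 5 % v/v DMSO, with 4 rats per time point. At 0.5, 1, 2, 4, 6, 12, 24, 48, 72 and 96 h, rats were killed by cervical dislocation. Excised tissues were homogenised, protein-precipitated in a single step and assayed for drug by HPLC.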

With `CC(C)c1nc(CN(C)C(=O)N[C@H](C(=O)N[C@@H](Cc2ccccc2)C[C@H](O)[C@H](Cc2ccccc2)NC(=O)OCc2cncs2)C(C)C)cs1` [RTV, ritonavir] the “Duration of sustained release in plasma” value [1] was ≤ 72 h, the AUCtol ([2]; Brain) was 9.25±2.074 (μg/mL)*hr and the AUMC ([2]; Brain) was 97.42± 68.213 (μg/mL)*hr. For the same compound, the Cl ([2]; Brain) was 0.270± 0.008 (μg/kg)/((μg/mL)/hr, the AUCtol ([2]; Heart) was 18.34±1.190 (μg/mL)*hr and the AUMC ([2]; Heart) was 285.923± 47.303 (μg/mL)*hr. For the same compound, the Cl ([2]; Heart) was 0.136± 0.032 (μg/kg)/((μg/mL)/hr, the AUCtol ([2]; Kidney) was 29.27±1.620 (μg/mL)*hr and the AUMC ([2]; Kidney) was 641.30± 73.625 (μg/mL)*hr. The Cl ([2]; Kidney) was 0.087± 0.036 (μg/kg)/((μg/mL)/hr, the AUCtol ([2]; Liver) was 14.51±2.024 (μg/mL)*hr and the AUMC ([2]; Liver) was 240.78± 26.201 (μg/mL)*hr. For the same compound, the Cl ([2]; Liver) was 0.172± 0.012 (μg/kg)/((μg/mL)/hr, the AUCtol ([2]; Lymph Node) was 25.07±1.305 (μg/mL)*hr and the AUMC ([2]; Lymph Node) was 421.67± 81.067 (μg/mL)*hr. For the same compound, the Cl ([2]; Lymph Node) was 0.085± 0.007 (μg/kg)/((μg/mL)/hr, the AUCtol ([2]; Spleen) was 25.82±0.934 (μg/mL)*hr and the AUMC ([2]; Spleen) was 464.21± 27.094 (μg/mL)*hr. For the same compound, the Cl ([2]; Spleen) was 0.091± 0.043 (μg/kg)/((μg/mL)/hr, the Cmax ([2]; brain) was 790 ± 32 ng/mL and the MRT ([2]; brain) was 10.5 ± 1 h. The Tmax ([2]; brain) was 4 h, the half-life ([2]; brain) was 6.67 ± 0.792 h and the Cmax ([2]; heart) was 2400 ± 15 ng/mL. For the same compound, the MRT ([2]; heart) was 15.6 ± 1.93 h, the Tmax ([2]; heart) was 4 h and the half-life ([2]; heart) was 13.4 ± 0.45 h. The Cmax ([2]; kidney) was 2490 ± 55 ng/mL, the MRT ([2]; kidney) was 21.9 ± 0.761 h and the Tmax ([2]; kidney) was 4 h. It also gave a half-life ([2]; kidney) of 14.7 ± 0.652 h, a Cmax ([2]; liver) of 2890 ± 21 ng/mL and an MRT ([2]; liver) of 16.6 ± 0.272 h. It also gave a Tmax ([2]; liver) of 4 h, a half-life ([2]; liver) of 10.9 ± 0.325 h and a Cmax ([2]; lymph node) of 2030 ± 42 ng/mL. For the same compound, the MRT ([2]; lymph node) was 16.3 ± 0.937 h, the Tmax ([2]; lymph node) was 4 h and the half-life ([2]; lymph node) was 12.9 ± 1.09 h. It also gave a Cmax ([2]; spleen) of 2130 ± 24 ng/mL, an MRT ([2]; spleen) of 18 ± 1 h and a Tmax ([2]; spleen) of 4 h. It also gave a half-life ([2]; spleen) of 13 ± 1.02 h.

For `O=C1Nc2ccc(Cl)cc2[C@@](C#CC2CC2)(C(F)(F)F)O1` [EFV, efavirenz], the “Duration of sustained release in plasma” value [1] was “up to 96 hrs”, the AUCtol ([2]; Brain) was 124±1.660 (μg/mL)*hr and the AUMC ([2]; Brain) was 3245±73.69 (μg/mL)*hr. The Cl ([2]; Brain) was 0.08064±0.001 (μg/kg)/((μg/mL)/hr, the AUCtol ([2]; Heart) was 132.1±1.150 (μg/mL)*hr and the AUMC ([2]; Heart) was 4027 ±87.53 (μg/mL)*hr. For the same compound, the Cl ([2]; Heart) was 0.07601±0.003 (μg/kg)/((μg/mL)/hr, the AUCtol ([2]; Kidney) was 121.2±0.164 (μg/mL)*hr and the AUMC ([2]; Kidney) was 3190±6.976 (μg/mL)*hr. The Cl ([2]; Kidney) was 0.08248±0.001 (μg/kg)/((μg/mL)/hr, the AUCtol ([2]; Liver) was 97.88±1.146 (μg/mL)*hr and the AUMC ([2]; Liver) was 2959±32.860 (μg/mL)*hr. The Cl ([2]; Liver) was 0.1075±0.008 (μg/kg)/((μg/mL)/hr, the AUCtol ([2]; Lymph Node) was 96.33±0.190 (μg/mL)*hr and the AUMC ([2]; Lymph Node) was 3143±75.49 (μg/mL)*hr. The Cl ([2]; Lymph Node) was 0.1038±0.002 (μg/kg)/((μg/mL)/hr, the AUCtol ([2]; Spleen) was 88±2.205 (μg/mL)*hr and the AUMC ([2]; Spleen) was 2799±81.109 (μg/mL)*hr. The Cl ([2]; Spleen) was 0.1156±0.002 (μg/kg)/((μg/mL)/hr, the Cmax ([2]; brain) was 6653 ± 35 ng/mL and the MRT ([2]; brain) was 26.2 ± 0.284 h. For the same compound, the Tmax ([2]; brain) was 6 h, the half-life ([2]; brain) was 13.53 ± 0.088 h and the Cmax ([2]; heart) was 4674 ± 25 ng/mL. It also gave an MRT ([2]; heart) of 30.3 ± 1.28 h, a Tmax ([2]; heart) of 6 h and a half-life ([2]; heart) of 19.3 ± 0.598 h. For the same compound, the Cmax ([2]; kidney) was 5342 ± 20 ng/mL, the MRT ([2]; kidney) was 27.3 ± 1.02 h and the Tmax ([2]; kidney) was 6 h. The half-life ([2]; kidney) was 17.52 ± 0.0127 h, the Cmax ([2]; liver) was 5980 ± 83 ng/mL and the MRT ([2]; liver) was 30.7 ± 0.384 h. It also gave a Tmax ([2]; liver) of 6 h, a half-life ([2]; liver) of 16.9 ± 1.09 h and a Cmax ([2]; lymph node) of 3440 ± 48 ng/mL. The MRT ([2]; lymph node) was 32.63 ± 0.113 h, the Tmax ([2]; lymph node) was 6 h and the half-life ([2]; lymph node) was 21 ± 0.054 h. It also gave a Cmax ([2]; spleen) of 4580 ± 69 ng/mL, an MRT ([2]; spleen) of 32.1 ± 1.65 h and a Tmax ([2]; spleen) of 6 h. It also gave a half-life ([2]; spleen) of 21.9 ± 0.25 h.
